Results from PMC8753134 (Research and Practice in Thrombosis and Haemostasis, 2022).
Counter-ions that a name gives are not always drawn. Like-named read-outs stand apart in the source and are kept apart here. One block for each compound: values may come before it. No end group written: not given here.

Experiments:
[1] = tested on: FXIIa and PKa (contact activation-mediated BK formation); assay: Screening of serine protease inhibitors against artificial ex vivo BK formation; format: biochemical, human; conditions: citrate plasma; for BK levels after 4.5 hours: 4.5 hours after sampling, n = 3
Outline: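 Fresh blood in citrate, with serine protease inhibitors present singly (e.g., 2 mM AEBSF), then combinations of the most promising; uninhibited plasma as reference. BK was quantified by in-house LC-MS/MS immediately (reference value) and up to 4.5 h after sampling, given as relative abundance. Samples were analysed directly without long-term storage.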

[2] = cited from earlier work
[3] = format: in vitro ADME, human; conditions: spiked 1 ng/mL, 3 hours after sampling, absence of inhibitor, n = 3

Compound: N=C(N)c1ccc2cc(OC(=O)c3ccc(N=C(N)N)cc3)ccc2c1 [nafamostat, nafamostat mesylate]
BK levels after 4.5 hours [1]: BK levels were increased

Compound: RPPGFSPFR [BK, Bradykinin]
half-life [2]: < 1 min

Compound: CC(=O)N[C@@H](CC(C)C)C(=O)N[C@@H](CC(C)C)C(=O)N[C@H](C=O)CCCNC(=N)N [leupeptin, leupeptin hemisulfate]
BK levels after 4.5 hours [1]: BK levels were increased

Compound: RPPGF [BK‐(1‐5), Bradykinin 1–5]
half-life ([2]; inactive metabolite): ≈ 90 minutes

Compound: hexadimethrine bromide [HDMB]
BK level as % of uninhibited plasma ([1]; tube prespiked with inhibitor, n = 3, LC-MS/MS): 0.4%

change of spiked plasma kinin level [3]: −100%
Compound: NCCCC[C@H](N)C(=O)N[C@@H](CCCN=C(N)N)C(=O)N1CCC[C@H]1C(=O)N1CCC[C@H]1C(=O)NCC(=O)N[C@@H](Cc1ccccc1)C(=O)N[C@@H](CO)C(=O)N1CCC[C@H]1C(=O)N[C@@H](Cc1ccccc1)C(=O)N[C@@H](CCCN=C(N)N)C(=O)O [KBK, Kallidin]
half-life [2]: < 1 min

change of spiked plasma kinin level [3]: −65.7%
Compound: RPPGFSP [BK‐(1‐7), Bradykinin 1–7]
